Assay results reported in ChEMBL document CHEMBL1772934, “Applications of 2-arylhydrazononitriles in synthesis: preparation of new indole containing 1,2,3-triazole, pyrazole and pyrazolo[1,5-a]pyrimidine derivatives and evaluation of their antimicrobial activities” (2011).

Columns and labels:
Format in all cases: functional
Settings in all cases: read-out: DIZ
[1] = test system: Escherichia coli; assay: Antimicrobial activity against Escherichia coli at 1 mg/ml after 24 hrs by agar well diffusion method
How it was run: (§1)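 A 0.1 mL aliquot of each bacterial strain was spread on nutrient agar. 4 mm wells were cut with a sterile cork borer and filled with compound in DMSO at a final concentration of 1 mg mL-1. Plates were incubated at 37 °C for 24 h. The inhibition zone diameter around each well was measured and averaged over triplicate measurements.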

[2] = test system: Staphylococcus aureus; assay: Antimicrobial activity against Staphylococcus aureus at 1 mg/ml after 24 hrs by agar well diffusion method; how it was run: as §1
[3] = test system: Bacillus subtilis; assay: Antimicrobial activity against Bacillus subtilis at 1 mg/ml after 24 hrs by agar well diffusion method; how it was run: as §1
[4] = test system: Candida albicans; assay: Antimicrobial activity against Candida albicans at 1 mg/ml after 48 hrs by agar well diffusion method
How it was run: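 A 0.1 mL aliquot of the yeast was spread on potato dextrose agar. 4 mm cork-borer wells received compound in DMSO at a final concentration of 1 mg mL-1. Plates were incubated at 25 °C for 48 h. The inhibition zone diameter was read and averaged over triplicate measurements.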

Compound	zone of inhibition at 1000 µg/mL [1] [mm]	zone of inhibition at 1000 µg/mL [2] [mm]	zone of inhibition at 1000 µg/mL [3] [mm]	zone of inhibition at 1000 µg/mL [4] [mm]
Cc1[nH]c2ccccc2c1C(=O)c1nn(-c2ccccc2)nc1NC(=O)/C(C#N)=C/N(C)C	0	0	2.5	0
Cn1cc(C(=O)c2nn(-c3ccccc3)nc2N)c2ccccc21	6.7	12.2	6	10.7
Cc1[nH]c2ccccc2c1C(=O)c1nn(-c2ccccc2)nc1N	8.7	12	12	8.7
Cc1[nH]c2ccccc2c1C(=O)c1nn(-c2ccccc2)nc1NC(=O)CC#N	6.2	0	9.3	0
Cc1[nH]c2ccccc2c1C(=O)c1nn(-c2ccccc2)nc1NC(=O)c1cn[nH]c1N	0	0	11.3	0
Cn1cc(C(=O)c2nn(-c3ccccc3)nc2NC(=O)CC#N)c2ccccc21	0	0	6	0
Cc1[nH]c2ccccc2c1-c1c(C#N)c(=O)[nH]c2nn(-c3ccccc3)nc12	4	0	6	0
Cc1[nH]c2ccccc2c1C(=O)c1nn(-c2ccccc2)nc1NC(=O)c1cnn2c(-c3ccccc3)ccnc12	5	0	8	0
Cn1cc(C(=O)c2nn(-c3ccccc3)nc2NC(=O)c2cnn3c(-c4cccs4)ccnc23)c2ccccc21	0	0	4	5.7
Cn1cc(C(=O)CC#N)c2ccccc21	0	0	2	0
Cc1[nH]c2ccccc2c1C(=O)CC#N	0	0	3.3	0
Cn1cc(C(=O)/C(C#N)=N/Nc2ccccc2)c2ccccc21	0	0	2.7	0
Cc1[nH]c2ccccc2c1C(=O)/C(C#N)=N/Nc1ccccc1	0	0	1.3	0
CN(C)/C=C(\C#N)C(=O)Nc1nn(-c2ccccc2)nc1C(=O)c1cn(C)c2ccccc12	0	0	3.3	0
Cn1cc(C(=O)c2nn(-c3ccccc3)nc2NC(=O)c2cn[nH]c2N)c2ccccc21	0	0	2.7	0
Cn1cc(-c2c(C#N)c(=O)[nH]c3nn(-c4ccccc4)nc23)c2ccccc21	0	0	2	0
Cn1cc(C(=O)c2nn(-c3ccccc3)nc2NC(=O)c2cnn3c(-c4ccccc4)ccnc23)c2ccccc21	0	0	3.3	0
Cc1cccc(-c2ccnc3c(C(=O)Nc4nn(-c5ccccc5)nc4C(=O)c4cn(C)c5ccccc45)cnn23)n1	0	0	2.7	0
Cn1cc(C(=O)c2nn(-c3ccccc3)nc2NC(=O)/C(C#N)=C/C=C/c2ccccc2)c2ccccc21	0	0	2.7	0
Cc1[nH]c2ccccc2c1C(=O)c1nn(-c2ccccc2)nc1NC(=O)/C(C#N)=C/C=C/c1ccccc1	0		3	0
CC1(C)S[C@@H]2[C@H](NC(=O)[C@H](N)c3ccccc3)C(=O)N2[C@H]1C(=O)O [AMPICILLIN]	22	5	1	
